Experiments:
[1] = Cytotoxicity against human U87 cells assessed as growth inhibition at 25 uM after 72 hrs by MTT assay relative to control; format: functional, U-87MG ATCC; conditions: U-87 MG, read-out: GI
In short: (§1)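 Cells in logarithmic growth kept in DMEM with 10% FBS, 10 mM sodium bicarbonate, penicillin 100 IU/mL, glutamine 4 mM, at 37 °C under 5% CO2. Plated in duplicate at 2500–4000 cells/well. Compound (30 mM DMSO stock) added 24 h after plating. MTT read at 540 nm after 72 h exposure.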

[2] = test system: A2780; assay: Cytotoxicity against human A2780 cells assessed as growth inhibition after 72 hrs by MTT assay; format: functional; conditions: A2780, 72 h; in short: as §1
[3] = test system: HT-29; assay: Cytotoxicity against human HT-29 cells assessed as growth inhibition after 72 hrs by MTT assay; format: functional; conditions: HT-29, 72 h; in short: as §1
[4] = test system: DU-145; assay: Cytotoxicity against human DU145 cells assessed as growth inhibition after 72 hrs by MTT assay; format: functional; conditions: DU-145, 72 h; in short: as §1
[5] = Cytotoxicity against human BE(2)-C cells assessed as growth inhibition at 25 uM after 72 hrs by MTT assay relative to control; format: functional; conditions: read-out: GI; in short: as §1
[6] = Cytotoxicity against human H460 cells assessed as growth inhibition after 72 hrs by MTT assay; format: functional; conditions: NCI-H460, 72 h; in short: as §1
[7] = Cytotoxicity against human BE(2)-C cells assessed as growth inhibition after 72 hrs by MTT assay; format: functional; in short: as §1
[8] = test system: DU-145; assay: Cytotoxicity against human DU145 cells assessed as growth inhibition at 25 uM after 72 hrs by MTT assay relative to control; format: functional; conditions: DU-145, 72 h, read-out: GI; in short: as §1
[9] = Cytotoxicity against human SJ-G2 cells assessed as growth inhibition at 25 uM after 72 hrs by MTT assay relative to control; format: functional; conditions: SJ-G2, 72 h, read-out: GI; in short: as §1
[10] = test system: MCF7; assay: Cytotoxicity against human MCF7 cells assessed as growth inhibition after 72 hrs by MTT assay; format: functional; conditions: MCF7, 72 h; in short: as §1
[11] = Cytotoxicity against human MIA cells assessed as growth inhibition at 25 uM after 72 hrs by MTT assay relative to control; format: functional; conditions: read-out: GI; in short: as §1
[12] = test system: SW480; assay: Cytotoxicity against human SW480 cells assessed as growth inhibition after 72 hrs by MTT assay; format: functional; conditions: SW480, 72 h; in short: as §1
[13] = test system: A-431; assay: Cytotoxicity against human A431 cells assessed as growth inhibition at 25 uM after 72 hrs by MTT assay relative to control; format: functional; conditions: A-431, 72 h, read-out: GI; in short: as §1
[14] = test system: A2780; assay: Cytotoxicity against human A2780 cells assessed as growth inhibition at 25 uM after 72 hrs by MTT assay relative to control; format: functional; conditions: A2780, 72 h, read-out: GI; in short: as §1
[15] = Cytotoxicity against human SJ-G2 cells assessed as growth inhibition after 72 hrs by MTT assay; format: functional; conditions: SJ-G2, 72 h; in short: as §1
[16] = test system: HT-29; assay: Cytotoxicity against human HT-29 cells assessed as growth inhibition at 25 uM after 72 hrs by MTT assay relative to control; format: functional; conditions: HT-29, 72 h, read-out: GI; in short: as §1
[17] = test system: MCF7; assay: Cytotoxicity against human MCF7 cells assessed as growth inhibition at 25 uM after 72 hrs by MTT assay relative to control; format: functional; conditions: MCF7, 72 h, read-out: GI; in short: as §1
[18] = Cytotoxicity against mouse SMA cells assessed as growth inhibition at 25 uM after 72 hrs by MTT assay relative to control; format: functional; conditions: read-out: GI; in short: as §1
[19] = Cytotoxicity against human MIA cells assessed as growth inhibition after 72 hrs by MTT assay; format: functional; in short: as §1
[20] = test system: SW480; assay: Cytotoxicity against human SW480 cells assessed as growth inhibition at 25 uM after 72 hrs by MTT assay relative to control; format: functional; conditions: SW480, 72 h, read-out: GI; in short: as §1
[21] = Cytotoxicity against mouse SMA cells assessed as growth inhibition after 72 hrs by MTT assay; format: functional; in short: as §1
[22] = test system: A-431; assay: Cytotoxicity against human A431 cells assessed as growth inhibition after 72 hrs by MTT assay; format: functional; conditions: A-431, 72 h; in short: as §1
[23] = Cytotoxicity against human H460 cells assessed as growth inhibition at 25 uM after 72 hrs by MTT assay relative to control; format: functional; conditions: NCI-H460, 72 h, read-out: GI; in short: as §1
[24] = Cytotoxicity against human U87 cells assessed as growth inhibition after 72 hrs by MTT assay; format: functional, U-87MG ATCC; conditions: U-87 MG; in short: as §1

SMILES: O=C(NCCc1ccc(O)cc1)c1cc(Br)c(Br)[nH]1
- inhibition of growth at 25 µM [1]: < 0%
- GI50 [2]: 11 µM
- GI50 [3]: 28 µM
- GI50 [4]: > 50 µM
- inhibition of growth at 25 µM [5]: 101%
- GI50 [6]: 39 µM
- GI50 [7]: 16 µM
- inhibition of growth at 25 µM [8]: 3%
- inhibition of growth at 25 µM [9]: 44%
- GI50 [10]: 12 µM
- inhibition of growth at 25 µM [11]: 20%
- GI50 [12]: > 50 µM
- inhibition of growth at 25 µM [13]: 68%
- inhibition of growth at 25 µM [14]: 90%
- GI50 [15]: 30 µM
- inhibition of growth at 25 µM [16]: 48%
- inhibition of growth at 25 µM [17]: 81%
- inhibition of growth at 25 µM [18]: 46%
- GI50 [19]: 43 µM
- inhibition of growth at 25 µM [20]: < 0%
- GI50 [21]: 23 µM
- GI50 [22]: 20 µM
- inhibition of growth at 25 µM [23]: 11%
- GI50 [24]: > 50 µM
